Assay results as given in ChEMBL document CHEMBL1629520, “Synthesis and optimization of antitubercular activities in a series of 4-(aryloxy)phenyl cyclopropyl methanols” (Eur J Med Chem, 2010).
Converted amounts (≈) assume the structure as drawn.

Experiments:
[1] = tested on: Mycobacterium tuberculosis; test: Antitubercular activity against Mycobacterium tuberculosis H37Rv after 30 days by agar microdilution method; assay type: functional
In short: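 Compound dissolved in DMSO; two-fold dilutions added to Middlebrook 7H10 with OADC in slanted tubes, preincubated 24 h at 37 °C. Tubes then streaked with 5 × 10⁵ bacilli of H37Rv harvested from L–J culture into 0.85% saline with 0.05% Tween-80. Incubated 30 days at 37 °C. MIC is the lowest concentration giving complete inhibition of colonies, judged against drug-free control tubes.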

[2] = tested on: Mycobacterium tuberculosis; test: Antitubercular activity against Mycobacterium tuberculosis H37Rv infected in swiss mouse assessed as increase in mean survival time at 100 mg/kg, po qd for 28 days measured on day 30; assay type: functional
In short: (§1)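 Outbred female Swiss mice (18–20 g) infected i.v. via lateral vein with 10⁷ CFU H37Rv; groups of 10 formed next day. Test compound given as aqueous suspension at 100 mg/kg, INH at 25 mg/kg; placebo given to infected controls. All dosing oral, daily for 28 days. Mean survival time and % survivors scored at days 30 and 40; lung bacillary load per g determined on day 30.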

[3] = tested on: Mycobacterium tuberculosis; test: Antitubercular activity against Mycobacterium tuberculosis H37Rv infected in mouse BMDM assessed as reduction in intracellular CFU at 5 times MIC after 4 weeks relative to control; assay type: functional; set-up: scale not given: the % may be the effect or the level left
In short: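 Murine bone-marrow macrophages cultured 5 days, then infected 3 h with 5 × 10⁶ H37Rv in antibiotic-free DMEM/10% FBS. Extracellular bacteria washed off, and compound added at 5× MIC. After 4 days at 37 °C, 5% CO₂, cells lysed with 0.1% saponin. Lysates serially diluted in saline and plated on 7H11; colonies counted after 4 weeks at 37 °C.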

[4] = Chemical stability of the compound in HCl at […] assessed as compound remaining after 3 hrs by HPLC analysis; assay type: physicochemical; details: HCl solution; read-out: Stability
In short: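 Compound held in 0.1N HCl (gastric pH) at ambient temperature for up to 3 h and analysed by HPLC on a CN column (250 mm × 4 mm, 5 µm) at 25 ± 3 °C with PDA detection. Intact parent was followed by its peak, and degradation products by their retention times.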

[5] = Cytotoxicity against mouse BMDM after 48 hrs by MTS assay; assay type: cell-based
In short: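 Mouse bone-marrow cells were flushed into DMEM with 10% FBS, 15% L-929 conditioned supernatant and non-essential amino acids. They were plated at 10⁵/well and cultured 5 days at 37 °C, 5% CO₂, with medium changed every 3rd day. Graded compound concentrations were added in antibiotic-free FBS-DMEM for 48 h. MTS was added for 2 h and A490 read, with DMSO wells taken as 100% survival.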

[6] = tested on: Vero; test: Cytotoxicity against african green monkey Vero cells after 24 hrs by MTS assay; assay type: cell-based; details: Chlorocebus sabaeus
In short: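 Vero cells were seeded at 10,000/well in DMEM with antibiotics and 10% FBS and left to adhere overnight at 37 °C, 5% CO₂. […] MTS was then added for 2 h and A490 read, with DMSO wells taken as 100% survival.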

[7] = Selectivity index, ratio of IC50 for african green monkey Vero cells to MIC for Mycobacterium tuberculosis H37Rv; assay type: functional
In short: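 Vero cells seeded at 10,000/well in DMEM with antibiotics and 10% FBS, allowed to adhere overnight (37 °C, 5% CO₂). […] MTS added for 2 h, absorbance read at 490 nm, with DMSO wells taken as 100% survival. IC50 divided by H37Rv agar MIC.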

[8] = tested on: Mycobacterium tuberculosis; test: Antitubercular activity against drug-susceptible Mycobacterium tuberculosis clinical isolate1 after 30 days by agar microdilution method; assay type: functional
[9] = Selectivity index, ratio of IC50 for mouse BMDM to MIC for Mycobacterium tuberculosis H37Rv; assay type: functional
In short: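 Bone-marrow cells flushed with DMEM containing 10% FBS, 15% L-929 conditioned supernatant and non-essential amino acids. Seeded at 10⁵/well and grown 5 days, medium changed every 3rd day. Compounds added in antibiotic-free FBS-DMEM for 48 h. MTS added for 2 h, A490 read, DMSO wells taken as 100%. IC50 divided by H37Rv MIC.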

[10] = tested on: Mycobacterium tuberculosis; test: Antitubercular activity against Mycobacterium tuberculosis H37Rv infected in swiss mouse assessed as increase mouse survival at 100 mg/kg, po qd for 28 days measured on day 30 relative to control; assay type: functional; in short: as §1
[11] = tested on: Mycobacterium tuberculosis; test: Antitubercular activity against drug-susceptible Mycobacterium tuberculosis clinical isolate2 after 30 days by agar microdilution method; assay type: functional
[12] = tested on: Mycobacterium tuberculosis; test: Antitubercular activity against Mycobacterium tuberculosis H37Rv infected in swiss mouse assessed as decrease in bacilli load in lungs at 100 mg/kg, po qd for 28 days measured on day 30; assay type: functional; in short: as §1
[13] = tested on: Mycobacterium tuberculosis; test: Antitubercular activity against Mycobacterium tuberculosis H37Rv infected in swiss mouse assessed as increase in mean survival time at 100 mg/kg, po qd for 28 days measured on day 40; assay type: functional; in short: as §1
[14] = tested on: Mycobacterium tuberculosis; test: Antitubercular activity against Mycobacterium tuberculosis H37Rv infected in swiss mouse assessed as increase mouse survival at 100 mg/kg, po qd for 28 days measured on day 40 relative to control; assay type: functional; in short: as §1
[15] = tested on: Mycobacterium tuberculosis; test: Antitubercular activity against Mycobacterium tuberculosis H37Rv infected in swiss mouse assessed as increase mouse survival at 25 mg/kg, po qd for 28 days measured on day 30 relative to control; assay type: functional; in short: as §1
[16] = tested on: Mycobacterium tuberculosis; test: Antitubercular activity against Mycobacterium tuberculosis H37Rv infected in swiss mouse assessed as increase in mean survival time at 25 mg/kg, po qd for 28 days measured on day 40; assay type: functional; in short: as §1
[17] = tested on: Mycobacterium tuberculosis; test: Antitubercular activity against Mycobacterium tuberculosis H37Rv infected in swiss mouse assessed as increase in mean survival time at 25 mg/kg, po qd for 28 days measured on day 30 relative to control; assay type: functional; in short: as §1
[18] = tested on: Mycobacterium tuberculosis; test: Antitubercular activity against Mycobacterium tuberculosis H37Rv infected in swiss mouse assessed as increase mouse survival at 25 mg/kg, po qd for 28 days measured on day 40 relative to control; assay type: functional; in short: as §1

SMILES: O=C(c1ccc(OCc2cccc(OCCN3CCCCC3)c2)cc1)C1CC1
- MIC [1]: 12.5 µg/mL (≈ 32.9 µM)

SMILES: OC(c1ccc(OCc2cccc(OCCN3CCCCC3)c2)cc1)C1CC1 (stereo not drawn)
- MIC [1]: 6.25 µg/mL (≈ 16.4 µM)

SMILES: CC(C)N(CCOc1ccc(COc2ccc(C(O)C3CC3)cc2)cc1)C(C)C (stereo not drawn)
- MIC [1]: 12.5 µg/mL (≈ 31.4 µM)

SMILES: O=C(c1ccc(OCc2ccc(OCCN3CCCCC3)cc2)cc1)C1CC1
- MIC [1]: 12.5 µg/mL (≈ 32.9 µM)

SMILES: O=C(c1ccc(OCc2cccc(Br)c2)cc1)C1CC1
- MIC [1]: 12.5 µg/mL (≈ 37.7 µM)

SMILES: O=C(c1ccc(OCc2cccc([N+](=O)[O-])c2)cc1)C1CC1
- MIC [1]: 6.25 µg/mL (≈ 21 µM)

SMILES: OC(c1ccc(OCc2ccc(Br)cc2)cc1)C1CC1 (stereo not drawn)
- MIC [1]: 6.25 µg/mL (≈ 18.8 µM)
- MST [2]: 23.37
- Activity [3]: 88%

SMILES: COc1cc(COc2ccc(C(O)C3CC3)cc2)ccc1OCCN1CCCCC1 (stereo not drawn)
- MIC [1]: 6.25 µg/mL (≈ 15.2 µM)

SMILES: OC(c1ccc(OCc2ccc(OCCN3CCCCC3)cc2)cc1)C1CC1 (stereo not drawn)
- remaining at 3 h [4]: < 70%
- IC50 [5]: > 50 µg/mL
- IC50 [6]: > 50 µg/mL
- MIC [1]: 3.12 µg/mL (≈ 8.18 µM)
- Selectivity Index [7]: >10
- MST [2]: 27.5
- MIC [8]: > 12.5 µg/mL
- Selectivity Index [9]: > 10
- survival at 100 mg/kg [10]: 50%
- MIC [11]: > 12.5 µg/mL
- Activity [12]: 9 ×10⁷ /g
- Activity [3]: 98%
- MST [13]: 31.62
- survival at 100 mg/kg [14]: 25%

SMILES: O=[N+]([O-])c1cccc(COc2ccc(C(O)C3CC3)cc2)c1 (stereo not drawn)
- MIC [1]: 6.25 µg/mL (≈ 20.9 µM)

SMILES: CCCCN(CCCC)CCOc1ccc(C(=O)C2CC2)cc1
- MIC [1]: > 12.5 µg/mL

SMILES: COc1cc(COc2ccc(C(O)C3CC3)cc2)ccc1OCCN1CCOCC1 (stereo not drawn)
- MIC [1]: 12.5 µg/mL (≈ 30.2 µM)

SMILES: CN(C)CCOc1ccc(COc2ccc(C(O)C3CC3)cc2)cc1 (stereo not drawn)
- IC50 [5]: > 50 µg/mL
- IC50 [6]: > 50 µg/mL
- MIC [1]: 3.12 µg/mL (≈ 9.14 µM)
- Selectivity Index [7]: >10
- MST [2]: 12.85
- Selectivity Index [9]: > 10
- Activity [3]: 80%

SMILES: OC(c1ccc(OCc2cccc(Br)c2)cc1)C1CC1 (stereo not drawn)
- MIC [1]: 12.5 µg/mL (≈ 37.5 µM)

SMILES: OC(c1ccc(OCc2ccc(OCCN3CCOCC3)cc2)cc1)C1CC1 (stereo not drawn)
- IC50 [5]: > 50 µg/mL
- IC50 [6]: > 50 µg/mL
- MIC [1]: 3.12 µg/mL (≈ 8.14 µM)
- Selectivity Index [7]: >10
- Selectivity Index [9]: > 10
- Activity [3]: 89%

SMILES: OC(c1ccc(OCc2ccc(OCc3ccccc3)cc2)cc1)C1CC1 (stereo not drawn)
- IC50 [5]: > 50 µg/mL
- IC50 [6]: > 50 µg/mL
- MIC [1]: 3.12 µg/mL (≈ 8.66 µM)
- Selectivity Index [7]: >10
- Selectivity Index [9]: > 10
- Activity [3]: 54%

SMILES: COc1cc(COc2ccc(C(=O)C3CC3)cc2)cc(OC)c1OC
- MIC [1]: > 12.5 µg/mL

SMILES: COc1cc(COc2ccc(C(=O)C3CC3)cc2)ccc1OCCN1CCOCC1
- MIC [1]: 6.25 µg/mL (≈ 15.2 µM)

SMILES: O=C(c1ccc(OCc2ccc(OCc3ccccc3)cc2)cc1)C1CC1
- IC50 [5]: > 50 µg/mL
- IC50 [6]: > 50 µg/mL
- MIC [1]: 1.56 µg/mL (≈ 4.35 µM)
- Selectivity Index [7]: >10
- Selectivity Index [9]: > 10
- Activity [3]: 0%

SMILES: CC(C)N(CCOc1ccc(COc2ccc(C(=O)C3CC3)cc2)cc1)C(C)C
- MIC [1]: 12.5 µg/mL (≈ 31.6 µM)

SMILES: CCCCN(CCCC)CCOc1ccc(C(O)C2CC2)cc1 (stereo not drawn)
- MIC [1]: 12.5 µg/mL (≈ 39.1 µM)

SMILES: COc1cc(COc2ccc(C(O)C3CC3)cc2)ccc1OCCN(C(C)C)C(C)C (stereo not drawn)
- MIC [1]: > 12.5 µg/mL

SMILES: O=C(c1ccc(OCc2ccc(OCCN3CCOCC3)cc2)cc1)C1CC1
- MIC [1]: 6.25 µg/mL (≈ 16.4 µM)

SMILES: NNC(=O)c1ccncc1 [ISONIAZID]
- survival at 25 mg/kg [15]: 100%
- MST [16]: 40
- MST [17]: 30
- survival at 25 mg/kg [18]: 100%

SMILES: COc1cc(COc2ccc(C(=O)C3CC3)cc2)ccc1OCCN(C(C)C)C(C)C
- MIC [1]: > 12.5 µg/mL

SMILES: COc1cc(COc2ccc(C(O)C3CC3)cc2)cc(OC)c1OC (stereo not drawn)
- MIC [1]: 12.5 µg/mL (≈ 36.3 µM)

SMILES: COc1cc(COc2ccc(C(=O)C3CC3)cc2)ccc1OCCN1CCCCC1
- MIC [1]: > 12.5 µg/mL

SMILES: O=C(c1ccc(OCc2ccc(Br)cc2)cc1)C1CC1
- MIC [1]: 6.25 µg/mL (≈ 18.9 µM)

SMILES: CN(C)CCOc1ccc(COc2ccc(C(=O)C3CC3)cc2)cc1
- MIC [1]: > 12.5 µg/mL
